Results on 5 compounds are retold here after ChEMBL document CHEMBL1151829, “Molluscicidal Phloroglucinols from the Fern Elaphoglossum piloselloides” (2009).

Each structure is given as a SMILES string. Some results are limits rather than exact numbers.

Common to all, as to format: functional
Experiment [1] has as its system Biomphalaria peregrina. The experiment can be described thus: Molluscicidal activity against Biomphalaria peregrina assessed as mortality at 10 ppm after 24 hrs. In short, it runs like this:
(§1)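 WHO protocol on adult snails, seven per beaker, each concentration in triplicate. Test solutions in water with MeOH ≤5% v/v; same-volume solvent controls. After 24 h exposure, snails were rinsed in dechlorinated tap water and kept 24 h to recover in dechlorinated tap water with lettuce leaves. Percent mortality was then recorded at the stated ppm.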

Experiment [2] relates to Biomphalaria peregrina. The experiment can be described thus: Molluscicidal activity against Biomphalaria peregrina assessed as mortality at 5 ppm after 24 hrs. In short, it runs like this: as §1
For experiment [3], the system named is Biomphalaria peregrina. The experiment can be described thus: Molluscicidal activity against Biomphalaria peregrina assessed as mortality at 1 ppm after 24 hrs. In short, it runs like this:
as §1

Experiment [4] relates to Biomphalaria peregrina. The experiment can be described thus: Molluscicidal activity against Biomphalaria peregrina after 24 hrs. The conditions noted are these: for LC50: Biomphalaria peregrina, 24 h, read-out: LD50 (the source's name). In short, it runs like this: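 Adult snails (seven per concentration, triplicate) exposed 24 h to test solutions in water with MeOH ≤5% v/v, per the WHO protocol. Snails were then washed and held 24 h in dechlorinated tap water with lettuce leaves before mortality was scored. Solvent-only negative control; 10 ppm CuSO₄ positive control.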

Experiment [5] relates to Biomphalaria peregrina. The experiment can be described thus: Molluscicidal activity against Biomphalaria peregrina assessed as mortality at 40 ppm after 24 hrs. In short, it runs like this:
as §1

Experiment [6] has as its system Biomphalaria peregrina. Kind of experiment: Molluscicidal activity against Biomphalaria peregrina assessed as mortality at 20 ppm after 24 hrs. In short, it runs like this:
as §1

In experiment [7] the test system is Biomphalaria pfeifferi. Kind of experiment: Molluscicidal activity against Biomphalaria pfeifferi. The conditions noted are these: read-out: LD50 (the source's name).
The subject of experiment [8] is Biomphalaria alexandrina. The experiment can be described thus: Molluscicidal activity against Biomphalaria alexandrina. The conditions noted are these: read-out: LD50 (the source's name).
Experiment [9] relates to Oncomelania hupensis. The experiment can be described thus: Molluscicidal activity against Oncomelania hupensis. Conditions: read-out: LD50 (the source's name).
Experiment [10] deals with Biomphalaria peregrina. The experiment can be described thus: Molluscicidal activity against Biomphalaria peregrina assessed as mortality at 0.5 ppm after 24 hrs. In short, it runs like this:
as §1

Turning to `CC/C=C(\OC(C)=O)C1=C(OC(C)=O)C(C)(CC=C(C)C)C(OC(C)=O)=C(Cc2c(OC)cc(OC(C)=O)c(C(=O)CCC)c2OC(C)=O)C1=O` (stereo unspecified), the Activity was found to be 43% in experiment [1], 5% in experiment [2] and 0% in experiment [3]. The compound further yielded an LD90 in [4] of 20.7 µM. For the same compound, in experiment [4], the LC50 was found to be 14.9 µM.

As for `CC/C=C(\OC(C)=O)C1=C(OC(C)=O)C(C)(CC=C(C)C)C(OC(C)=O)=C(Cc2c(OC)cc(OC(C)=O)c(C(=O)CCCCC)c2OC(C)=O)C1=O` (stereo unspecified), the Activity came to 81% in experiment [5]; 24% in experiment [6]; 0% in experiment [1]; 0% in experiment [2]; 0% in experiment [3]. For the same compound, the LD90 in [4] amounted to 58.4 µM. Moreover, in [4], the LC50 stood at 40.6 µM.

As for `O=C(Nc1ccc([N+](=O)[O-])cc1Cl)c1cc(Cl)ccc1O` [NICLOSAMIDE], the LC50 in experiment [7], in experiment [8] and in experiment [9] was at most 0.5 µg/mL each time.

In the case of `CCCC(=O)C1=C(O)C(C)(CC=C(C)C)C(O)=C(Cc2c(OC)cc(O)c(C(=O)CCC)c2O)C1=O` (stereo unspecified), the values for the Activity in [2], in [3] and in [10] were 95%, 10% and 0%, respectively. In experiment [4], this compound registered an LD90 of 9 µM. In addition, the LC50 in experiment [4] came out at 5.8 µM.

Consider `CCCCCC(=O)c1c(O)cc(OC)c(CC2=C(O)C(C)(CC=C(C)C)C(O)=C(C(=O)CCC)C2=O)c1O` (stereo unspecified), for which the Activity in experiment [2] was 100%. In addition, in experiment [3], the Activity is 57%. For the same compound, in experiment [10], the Activity was found to be 10%. For the same compound, in experiment [4], the LD90 stood at 2.6 µM, the LD100 result is recorded as “<=5 ppm” and the LC50 amounted to 1.8 µM.
